This is a sample that favours compounds with a hit; in the whole collection about 2.4% have one here.
NR2E3 ag-1 – NR2E3 agonists in two-hybrid cells, primary screen, cell-based, luminescence, CHO-S, Gal4-NCOR/VP16-NR2E3; Photoreceptor-specific nuclear receptor (Homo sapiens), Q9Y5X4; luciferase; inhibition of corepressor binding, % at 3.98 µM; hit rate 0.35% among 360,000;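 active = inhibition above the mean of all tested compounds plus 3 SD, cut at about 70% in these data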;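 note: 0% = DMSO with NR2E3 transfected cells and 100% = cells lacking NR2E3 construct; higher means lower luciferase signal from less NR2E3 corepressor binding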
Target sequence (Q9Y5X4 whole entry, looked up, the tested form may be a part): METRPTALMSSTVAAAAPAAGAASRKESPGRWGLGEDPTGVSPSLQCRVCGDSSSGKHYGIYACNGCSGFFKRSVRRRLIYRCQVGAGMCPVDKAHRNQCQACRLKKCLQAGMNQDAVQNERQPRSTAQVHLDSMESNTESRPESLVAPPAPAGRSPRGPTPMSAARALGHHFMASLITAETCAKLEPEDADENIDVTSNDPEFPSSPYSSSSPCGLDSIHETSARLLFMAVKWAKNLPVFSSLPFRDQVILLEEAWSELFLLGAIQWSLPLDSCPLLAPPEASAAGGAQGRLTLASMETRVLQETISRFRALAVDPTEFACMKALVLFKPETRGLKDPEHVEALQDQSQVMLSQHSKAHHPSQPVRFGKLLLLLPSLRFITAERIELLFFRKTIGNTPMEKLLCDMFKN
MPTP block – mitochondrial permeability transition pore inhibitors, primary screen, biochemical, isolated mouse mitochondria, absorbance; inhibition, % at 10 µM; AID 602449, 2012; Ca2+ swelling absorbance, 30 min; hit rate 1.4% among 360,000;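 active = inhibition of 50% or more, scaled per plate between neutral and stimulator controls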;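 note: 0% = DMSO wells given calcium and 100% = 1 mM EGTA wells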
aDG glyco up – activators of alpha-DG glycosylation, primary screen, uHTS, Pro5-aDG cells, AlphaScreen; AID 624168, 2012; alpha-DG glycosylation AlphaScreen (IIH6); 0% Pro5, 100% B10-LARGE cell signal; hit rate 0.22% among 360,000; activation, % at 10 µM;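 active = activation of at least 8% versus controls, or a plate z-score of at least 8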;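 note: Pro5 are CHO cells carrying HIG-tagged alpha-DG that lacks glycosylation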
NR2E3 ag-2 – inhibitors of NR2E3-RetCOR corepressor binding, primary screen, NR2E3 agonist project, biochemical, TR-FRET, GST-NR2E3, biotin-RetCOR; 1536-well; inhibition of corepressor binding, % at 4.78 µM; hit rate 0.12% among 320,000; AID 2300, 2010;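 active = percent inhibition above the cutoff of mean plus 3 SD of all tested compounds, set per screening campaign, cut at about 20% in these data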;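 note: 0% = DMSO wells and 100% = biotin wells as full block of FRET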
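System: GST-tagged NR2E3 plus biotinylated RetCOR corepressor; Buffer or medium: pH 7.5 Tris-based buffer; Probe or stimulus: RetCOR corepressor, biotinylated, 7 nM; Doses: compound at 4.8 µM, single dose; Schedule: 5 h incubation at 4 °C; Technique: time-resolved FRET; Evaluation: percent inhibition of TR-FRET ratio; Replication: one well per compound, singlicate testing.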
Jurkat NFkB inh – inhibitors of induced NF-kB luciferase reporter, primary screen, TCR NF-kB activation inhibitor project, cell-based, luminescence, uHTS; AID 435003, 2010; hit rate 0.53% among 330,000; Jurkat, PMA/ionomycin-induced NF-kB luciferase reporter; inhibition, % at 4 µM; in the data active = inhibition above about 50%
697 NFkB inh – inhibitors of PMA/ionomycin-induced NF-kB reporter, 697 cells, primary screen, B-cell NF-kB inhibitor project, cell-based, luminescence, uHTS. 697 B-cell NF-kB luciferase reporter, 16 h. inhibition, % at 4 µM. hit rate 0.33% among 330,000. AID 435022, 2010; in the data active = inhibition above about 35%
697 NFkB conf – PMA/ionomycin-induced NF-kB reporter inhibitors, 697 retest, confirmation, B-cell NF-kB inhibitor project, cell-based, luminescence, single concentration | hit rate 35% among 2,000 | 697 B-cell NF-kB luciferase, 16 h | shares compounds with 697 NFkB inh | inhibition, % at 4 µM | AID 449746, 2010; in the data active = inhibition mostly above about 28%, no sharp cut-off; inactive = mostly below about 22%
An asterisk follows results filed as active; i = inactive; nt = not tested or not shown.

SMILES	NR2E3 ag-1	MPTP block	aDG glyco up	NR2E3 ag-2	Jurkat NFkB inh	697 NFkB inh	697 NFkB conf
Cc1ccc(-c2csc3ncnc(Nc4ccc(C(=O)O)cc4)c23)cc1	-1	1	0	1	10	36*	16
O=C(CCC1CCCC1)Nc1cc(C(F)(F)F)ccc1N1CCOCC1	-15	1	0	-5	-1	7	nt
Cc1ccc(C(=O)CSc2nnc(COc3ccccc3)o2)cc1	-52	0	0	-1	6	54*	40*
Cc1c(C(=O)Nc2ccccc2[N+](=O)[O-])csc1-c1ccccc1	-170	0	0	-1	-138	-141	nt
CSCCC(NS(=O)(=O)c1ccc(C)cc1)C(=O)N1CCN(S(=O)(=O)c2ccc(F)cc2)CC1 (stereo not given)	21	0	0	0	-3	-9	nt
COc1ccc(/C=C2\SC(=S)N(CCCC(=O)NNC(=O)c3ccccc3O)C2=O)cc1	14	4	3	2	4	74*	69*
Oc1ccc[n+](CCCCC[n+]2cccc(O)c2)c1	-16	0	0	-2	3	24	nt
CC(C)c1nc2oc3c(NCC4CCCO4)ncnc3c2c2c1CCC2 (stereo not given)	38	-1	0	1	7	42*	24
O=C1C=C(c2ccc3c(c2)OCO3)C[C@@H](c2ccc3c(c2)OCO3)C1	2	2	0	2	-1	-12	nt
Cc1c(Cl)cccc1NC(=O)CSc1nc2ncc(Cl)cc2[nH]1	-14	41	0	1	5	11	nt
O=C(CCCCCCC(=O)Nc1ccccc1)NO	-3	nt	0	1	24	i	-336
CCCC[n+]1ccn(-c2nc3ccccc3nc2[N-]S(=O)(=O)c2ccc(Br)cc2)c1	1	2	0	-5	10	37*	16
Nc1nc(Nc2ccccc2F)sc1C(=O)c1ccccc1	-105	0	0	3	-58	-260	-21
CCN(CC)c1ccc(/C=N/N=C(c2ccccc2)c2ccccc2)c(O)c1	13	5	-1	1	9	35*	27*
CC(=O)Nc1ccc(NC(=O)CSc2nnc(-c3cccs3)n2N)cc1	-10	1	0	2	19	40*	-1
O=C(Nc1cccc(C(=O)Nc2cccc(Br)c2)c1)c1ccccc1	13	39	0	4	-27	-38	nt
Cc1cc(NC(=O)c2cc(-c3ccco3)on2)no1	-29	1	0	-1	-2	37*	18
Fc1ccc(-c2noc(-c3ccc4c(c3)CCO4)n2)cc1	-146	0	0	6	-132	-308	-268
COc1ccc(NC2CCCN(C(=O)C3=NNC(=O)CC3)C2)cc1 (stereo not given)	-40	0	0	nt	nt	nt	nt
COc1ccc(-c2nnc(-c3ccc(N(C)C)cc3)o2)cc1	-83	1	0	6	-67	-77	nt
COC(=O)c1ccc(C(=O)N=c2sccn2C)cc1	-93	0	0	-1	-51	-54	nt
CCCc1c(C(=O)Nc2ccc(F)cc2C)cnn1-c1ccccc1	-10	2	0	4	-6	-6	nt
Cc1ccc(Nc2nc(=O)c3cccnc3s2)c(Br)c1	-9	1	0	2	8	-283	-254
CNc1cncc(-c2cccc(C(=O)NCCN(C)C)c2)n1	-11	-2	0	nt	nt	nt	nt
Cc1nn(C(C)(C)C)c(OC(=O)c2ccc(Br)o2)c1Sc1ccccc1	-16	35	1	-4	9	36*	31*
SMILES	NR2E3 ag-1	MPTP block	aDG glyco up	NR2E3 ag-2	Jurkat NFkB inh	697 NFkB inh	697 NFkB conf
Cc1cc(C)cc(OCc2nnc(SCC(=O)c3ccccc3)o2)c1	-35	6	0	2	5	46*	45*
CCCCn1c(/C=C/c2ccco2)nc2ccccc21	27	-2	1	3	0	9	nt
COC(=O)CSc1[nH]c2ccccc2c1[N+](=O)[O-]	-1	0	0	0	5	14	nt
O=S(=O)(/C=C/c1ccccc1)Nc1ccc(F)cc1	-3	0	0	3	-6	5	nt
COc1ccc(-c2cc(C(=O)N/N=C/c3sccc3C)c3ccccc3n2)c(OC)c1	-7	0	0	-1	-23	-275	-21
COc1cc(C(=O)Nc2cc(C)c(OCC(=O)N3CCOCC3)c(C)c2)cc(OC)c1OC	-7	-1	0	0	5	36*	32*
CCC(C)Nc1nc(OCC(F)(F)F)nc(OCC(F)(F)F)n1 (stereo not given)	-4	-1	0	-2	-17	-28	nt
Clc1ccc(-c2cn3cc(Cl)ccc3n2)cc1	-184	1	0	1	-104	-312	-381
CC1=CC(C)(C)Nc2ccc(OC(=O)c3ccco3)cc21	11	1	0	2	14	79*	38*
CC1=CC(C)(C)Nc2ccc(OC(=O)c3cccnc3)cc21	21	-1	0	3	-14	66*	62*
Cc1cc(NC(=O)C(=O)NCCN2CCN(C(=O)c3cccs3)CC2)ccc1Br	10	-2	1	-1	10	-16	nt
Cc1ccc2nc(Cl)c(/C=N/Nc3ccc(C(=O)O)cc3)cc2c1	-22	2	0	-4	-144	-490	-383
CCCCc1cc(=O)oc2cc(OCC(=O)N(CC)CC)ccc12	-3	2	0	-5	9	39*	21
O=C(O)CCn1c(-c2ccccn2)nc2ccccc21	-16	0	0	-3	-15	-9	nt
Cc1ccc(-c2nnc(-c3ccccc3Br)o2)cc1	-150	0	0	3	-129	-277	-281
Cc1ccc(NC(=O)NC(=O)N(C(C)C)S(C)(=O)=O)nc1	14	0	0	0	nt	nt	nt
CCCNC(C)(C)COC(=O)c1ccccc1	17	-1	0	-6	-1	12	nt
CC(C)(C)C(=O)Nc1sc(-c2ccccc2)cc1C(=O)O	-143	2	0	3	-20	i	i

Screens (PubChem)
